These results are taken from ChEMBL document CHEMBL1121474, “Peptidoaminobenzophenones, a novel class of ring-opened derivatives of 1,4-benzoidazepines” (J Med Chem, 1980).

The nature of data set [1]: (§1) Lethal dose (LD50) required to inhibit the spontaneous motor activity. The class given is toxicity, organism-based. The settings on record: mouse, in vivo. The procedure, abridged: (§2)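 Acute oral toxicity in mice, groups of one to three animals, deaths assessed on day 7 after administration. LD50 by graphical interpolation.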
For data set [2], the species on record is Mus musculus. The experiment in a line: Minimum effective dose (MED) required for the potentiation of thiopental sodium induced loss of the righting reflex. Format: functional. The note with it: read-out: MED. In a few lines:
(§3)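 Five mice per group dosed orally; 60 min later challenged with thiopental sodium 35 mg/kg intravenously. Minimum effective dose potentiating thiopental-induced anesthesia determined.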

The species entered for data set [3] is Mus musculus. Briefly: Effective dose required for 50% reduction of the control response was obtained by graphical interpolation rotarod performance. Format: functional. In a few lines:
(§4)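 Oral dosing in mice; rod rotating at 5 rpm tested at 60 min after dosing, counting animals falling off within 2 min. ED50 by graphical interpolation.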

For data set [4], the species on record is Mus musculus. Briefly: Dose required to prevent convulsion and death in 50% of mice during a 2 hr observation was obtained by graphical interpolation anti-pentylenetetrazole. The class given is functional. In a few lines: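 Groups of five mice dosed orally, then challenged 60 min later with 125 mg/kg pentylenetetrazol subcutaneously. ED50 = dose preventing convulsion and death in 50% of animals over a 2 h observation, by graphical interpolation.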

The species entered for data set [5] is Mus musculus. Briefly: Antifighting activity was measured by the antagonism against foot-shock induced fighting. The class given is functional. The procedure, abridged:
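Mice dosed orally; pairs confined under inverted glass enclosure and given foot shock (5 Hz, 2 ms, DC 50 V); pairs with 15-20 fighting episodes in 3 min selected. Five pairs per dose; responses counted before and at 60 min after dosing. ED50 (50% inhibition) by graphical interpolation.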

Data set [6] in a line: Lethal dose (LD50) required to inhibit the spontaneous motor activity. Format: toxicity, organism-based. The note with it: mouse, in vivo. The procedure, abridged: as §2
For data set [7], the species on record is Mus musculus. The experiment in a line: Effective dose required for 50% reduction of the control response in mice was obtained by graphical interpolation rotarod performance. The class given is functional. In a few lines:
as §4
For orientation: Falling from the rotarod earlier than controls is read as motor impairment.

Data set [8] has as its system Mus musculus. The experiment in a line: Spontaneous motor activity of mice was estimated after 60 minutes of oral administration. The class given is functional. Details: unit not given here. In a few lines:
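Oral dosing in mice; activity quantitated with an activity meter over 10 min starting 60 min after dosing. Five groups of three mice per dose.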

Data set [9] has as its system Mus musculus. The data set is described as §1. The class given is functional. The procedure, abridged:
as §2

For data set [10], the species on record is Mus musculus. The experiment in a line: Minimum effective dose (MED) required for the potentiation of thiopental sodium induced loss of the righting reflex (Students t test). The class given is functional. The settings on record: read-out: MED. The procedure, abridged: as §3

`NCC(=O)NCC(=O)Nc1ccc(Cl)cc1C(=O)c1ccccc1Cl`: in [1], the LD50 (usually the dose expected to kill half of the subjects tested) was > 1000 mg/kg. Further, the minimal effective dose in the data set filed under Mus musculus [2] was found to be 10 mg/kg. Also, the results for the 50% effective dose (ED50) in the data set listed under Mus musculus [3] and in the data set filed under Mus musculus [4] were > 100 mg/kg and 22 mg/kg, respectively.
For `NCC(=O)NCC(=O)Nc1ccc(Cl)cc1C(=O)c1ccccn1`, the 50% effective dose (ED50) (commonly the dose that gives a 50% effect, or the effect in half of the subjects) in the data set listed under Mus musculus [3] was determined as 59.5 mg/kg; in the data set listed under Mus musculus [4] it was 2.8 mg/kg.
On to `NCC(=O)NCC(=O)Nc1ccc(Cl)cc1C(=O)c1ccccc1`, for which the “ED50 for inhibition of foot-shock induced fighting” value (from here on “ED50 for inhibition”) in the data set listed under Mus musculus [5] is reported as 14.6. Besides, the minimal effective dose in the data set listed under Mus musculus [2] worked out at 25 mg/kg. The LD50 in [6] was > 1000 mg/kg. Besides, the ED50 came to 52.4 mg/kg in the data set filed under Mus musculus [7] and 14.1 mg/kg in the data set listed under Mus musculus [4].
Take `CCN(CC)CCN(C(=O)CNC(=O)CN)c1ccc(Cl)cc1C(=O)c1ccccc1`: in data set [1], the LD50 was > 1000 mg/kg. Moreover, the minimal effective dose in the data set filed under Mus musculus [2] amounted to 5 mg/kg. Further, the ED50 is > 100 mg/kg in the data set filed under Mus musculus [3] and 5.7 mg/kg in the data set listed under Mus musculus [4].
For `CN(C(=O)CNC(=O)[C@H](N)Cc1ccccc1)c1ccc(Cl)cc1C(=O)c1ccccc1Cl`, in the data set filed under Mus musculus [5], the “ED50 for inhibition” value was 20.4. Also, the LD50 in data set [1] was > 1000 mg/kg. For the same compound, the minimal effective dose in the data set listed under Mus musculus [2] is 10 mg/kg. For the same compound, the values for the ED50 in the data set filed under Mus musculus [3] and in the data set filed under Mus musculus [4] were 77.1 mg/kg and 4.8 mg/kg, respectively. The Activity in the data set with Mus musculus [8] is listed as >50.
Turning to `CCN(CC)CCN(C(=O)CNC(=O)CN)c1ccc(Cl)cc1C(=O)c1ccccc1F`, the “ED50 for inhibition” value in the data set filed under Mus musculus [5] was 9.4. In data set [1], the LD50 was > 1000 mg/kg. In addition, the ED50 is 50.8 mg/kg in the data set listed under Mus musculus [3] and 1.98 mg/kg in the data set listed under Mus musculus [4]. The Activity in the data set with Mus musculus [8] is reported as 25.
For the compound `CC(C)N(C(=O)CNC(=O)CN)c1ccc(Cl)cc1C(=O)c1ccccc1`, the ED50 in the data set filed under Mus musculus [3] is > 100 mg/kg; in the data set filed under Mus musculus [4] it was 15.8 mg/kg. Also, in [6], the median lethal dose (LD50) was > 1000 mg/kg.
Consider `CN(C(=O)CNC(=O)[C@@H](N)Cc1ccccc1)c1ccc(Cl)cc1C(=O)c1ccccc1Cl`, for which, in the data set filed under Mus musculus [5], the “ED50 for inhibition” value is 10.2. The LD50 in data set [1] is > 1000 mg/kg. In the data set listed under Mus musculus [2], the minimal effective dose was 1 mg/kg. In addition, the median effective dose (ED50) in the data set filed under Mus musculus [3] stood at 52.2 mg/kg; in the data set listed under Mus musculus [4] it was 1 mg/kg. Further, the Activity in the data set with Mus musculus [8] is recorded as >50.
As for `CC(C)C(N)C(=O)NCC(=O)N(C)c1ccc(Cl)cc1C(=O)c1ccccc1Cl` (stereo unspecified), the 50% lethal dose (LD50) in [1] is 750 mg/kg. In addition, the ED50 in the data set filed under Mus musculus [3] was > 100 mg/kg; in the data set listed under Mus musculus [4], 1.6 mg/kg. Further, the Activity in the data set on Mus musculus [8] is >25.
For the compound `CN(C(=O)CNC(=O)C(N)Cc1ccccc1)c1ccc(Cl)cc1C(=O)c1ccccc1` (stereo unspecified), in the data set filed under Mus musculus [5], the “ED50 for inhibition” value came to 15.1. Besides, the LD50 in data set [1] is > 1000 mg/kg. Also, in the data set listed under Mus musculus [2], the minimal effective dose is 5 mg/kg. Besides, the results for the ED50 in the data set filed under Mus musculus [3] and in the data set filed under Mus musculus [4] were 70.7 mg/kg and 3.9 mg/kg, respectively. In addition, the Activity with Mus musculus [8] is 23.4.
For `CC(C)CC(N)C(=O)NCC(=O)Nc1ccc(Cl)cc1C(=O)c1ccccc1` (stereo unspecified), the median lethal dose (LD50) in data set [1] was > 1000 mg/kg. The minimal effective dose in the data set listed under Mus musculus [2] stood at 25 mg/kg. Moreover, the ED50 in the data set filed under Mus musculus [3] is > 100 mg/kg; in the data set listed under Mus musculus [4], 15.9 mg/kg.
On to `CN(C(=O)CNC(=O)CN)c1ccc(Cl)cc1C(=O)c1ccccc1F`, for which, in the data set listed under Mus musculus [5], the “ED50 for inhibition” value was 1.6. Besides, in [1], the LD50 was > 1000 mg/kg. Besides, the minimal effective dose in the data set filed under Mus musculus [2] is 0.1 mg/kg. The 50% effective dose (ED50) in the data set listed under Mus musculus [3] is 16.7 mg/kg; in the data set listed under Mus musculus [4] it was 0.3 mg/kg. For the same compound, in the data set with Mus musculus [8], the Activity is reported as 3.1.
Turning to `CCc1cc(C(=O)c2ccccc2)c(NC(=O)CNC(=O)CN)s1`, the ED50 in the data set filed under Mus musculus [3] and in the data set listed under Mus musculus [4] was > 100 mg/kg throughout.
As to `CC(C)C(N)C(=O)NCC(=O)N(C)c1ccc(Cl)cc1C(=O)c1ccccc1` (stereo unspecified), the “ED50 for inhibition” value in the data set filed under Mus musculus [5] is 21.5. For the same compound, in data set [1], the LD50 is > 1000 mg/kg. Further, the minimal effective dose in the data set listed under Mus musculus [2] worked out at 10 mg/kg. The ED50 in the data set filed under Mus musculus [3] is 73.5 mg/kg; in the data set listed under Mus musculus [4], 3.4 mg/kg. The Activity in the data set on Mus musculus [8] was >50.
Turning to `CC(N)C(=O)NCC(=O)Nc1ccc(Cl)cc1C(=O)c1ccccc1` (stereo unspecified), the median lethal dose (LD50) in [1] was > 1000 mg/kg.
`CN(C(=O)CNC(=O)C(N)Cc1ccccc1)c1ccc(Cl)cc1C(=O)c1ccccc1Cl` (stereo unspecified): the “ED50 for inhibition” value in the data set filed under Mus musculus [5] is 17.1. The median lethal dose (LD50) in data set [1] is > 1000 mg/kg. For the same compound, the minimal effective dose in the data set filed under Mus musculus [2] is 5 mg/kg. The 50% effective dose (ED50) in the data set filed under Mus musculus [3] is 37.5 mg/kg; in the data set listed under Mus musculus [4], 1.6 mg/kg. The Activity in the data set on Mus musculus [8] is recorded as 5.5.
Turning to `CC(C)C(N)C(=O)NCC(=O)Nc1ccc(Cl)cc1C(=O)c1ccccc1` (stereo unspecified), the 50% lethal dose (LD50) in [1] was > 1000 mg/kg. The 50% effective dose (ED50) in the data set listed under Mus musculus [3] was > 100 mg/kg; in the data set filed under Mus musculus [4], 27.4 mg/kg.
Consider `CN(C(=O)CNC(=O)CN)c1ccc(Cl)cc1C(=O)c1ccccc1`, for which the “ED50 for inhibition” value in the data set filed under Mus musculus [5] is on record as 10.5. Besides, the LD50 in data set [1] amounted to 750 mg/kg. Moreover, the minimal effective dose in the data set listed under Mus musculus [2] is 2.5 mg/kg. In addition, the ED50 stood at 29.4 mg/kg in the data set filed under Mus musculus [3] and 1 mg/kg in the data set listed under Mus musculus [4]. The Activity in the data set with Mus musculus [8] is given as 15.1.
Regarding `NC(C(=O)NCC(=O)Nc1ccc(Cl)cc1C(=O)c1ccccc1)c1ccccc1` (stereo unspecified), the 50% lethal dose (LD50) in [1] is > 1000 mg/kg. Besides, the median effective dose (ED50) in the data set listed under Mus musculus [3] is > 100 mg/kg; in the data set filed under Mus musculus [4] it was 27.4 mg/kg.
Consider `CNC1=Nc2ccc(Cl)cc2C(c2ccccc2)=[N+]([O-])C1` [CHLORDIAZEPOXIDE], for which the ED50 came out at 82.3 mg/kg in the data set filed under Mus musculus [3] and 2.71 mg/kg in the data set listed under Mus musculus [4]. For the same compound, the LD50 with Mus musculus [9] amounted to 1080 mg/kg. In the data set filed under Mus musculus [10], the minimal effective dose is 2.5 mg/kg. For the same compound, the Activity in the data set on Mus musculus [8] is on record as 56.09.
In turn, `CN1C(=O)CN=C(c2ccccc2)c2cc(Cl)ccc21` [DIAZEPAM] showed an ED50 in the data set listed under Mus musculus [3] of 17.7 mg/kg. For the same compound, the minimal effective dose in the data set filed under Mus musculus [10] came to 0.5 mg/kg. Also, the Activity in the data set on Mus musculus [8] is 8.45.
In the case of `CN(C(=O)CNC(=O)CN)c1ccc(Cl)cc1C(=O)c1ccccc1Cl` [LORZAFONE ANHYDROUS], the “ED50 for inhibition” value in the data set filed under Mus musculus [5] came out at 3.2. Moreover, the LD50 in data set [1] is > 1000 mg/kg. Besides, in the data set listed under Mus musculus [2], the minimal effective dose was 0.5 mg/kg. In addition, the ED50 in the data set listed under Mus musculus [3] is 35.4 mg/kg; in the data set listed under Mus musculus [4], 0.56 mg/kg. For the same compound, the Activity with Mus musculus [8] is listed as 1.4.
